Measured values: ChEMBL document CHEMBL1157729, “Structure-activity relationship and mechanism of action studies of manzamine analogues for the control of neuroinflammation and cerebral infections” (J Med Chem, 2010)
Converted amounts (≈) assume the structure as drawn.

What was measured:
Mus musculus [1] = test: Toxicity in Plasmodium berghei NK65 infected Swiss Webster mice (Mus musculus) at 10 mg/kg, intraperitoneally for 3 days administered 1 day after infection measured after 5 days post infection; format: organism-based; set-up: dose 10 mg/kg, route intraperitoneal; settings: in vivo, ip, 120 h
Plasmodium berghei [2] = test: Antiplasmodial activity against Plasmodium berghei NK65 infected in Swiss Webster mice (Mus musculus) assessed as average parasitaemia at 200 mg/kg, perorally administered 1 day after infection measured after 21 days post infection; format: functional; settings: Plasmodium berghei, NK65, route oral
Method in brief: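 Male Swiss Webster mice (18-20 g), at least 5 per group, were inoculated ip with 2×10^7 P. berghei NK-65-parasitized red cells from a donor mouse and given a single oral dose (100 μl). Stock was made in SSV or 0.1 M HCl and diluted in SSV or 0.01 M HCl. Parasitemia was read from Giemsa-stained tail blood smears from day 5 to day 28. Cure meant no parasitemia through day 28.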

Plasmodium berghei [3] = test: Antiplasmodial activity against Plasmodium berghei NK65 infected in Swiss Webster mice (Mus musculus) assessed as average parasitaemia at 10 mg/kg, perorally administered 1 day after infection for 3 days measured after 28 days post infection; format: functional; settings: route oral
Method in brief: (§1)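 Male Swiss Webster mice (18-20 g, ≥5/group) inoculated i.p. with 2×10^7 P. berghei NK-65 parasitized RBC; oral dosing (100 μl, SSV or dilute HCl vehicle) once daily for 3 days from day 1; Giemsa-stained tail blood smears days 5–28; inhibition is % decrease versus untreated controls on day 5.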

HeLa [4] = test: Cell cycle arrest in human HeLa cells assessed as increase in S phase accumulation at 20 uM after 24 hrs by FACS analysis; format: functional
Plasmodium berghei [5] = test: Antiplasmodial activity against Plasmodium berghei NK65 infected in Swiss Webster mice (Mus musculus) assessed as average parasitaemia at 1.1 mg/kg, perorally administered 1 day after infection for 3 days measured after 10 days post infection; format: functional; settings: route oral
HeLa [6] = test: Cell cycle arrest in human HeLa cells assessed as increase in S phase accumulation at 3 uM after 24 hrs by FACS analysis; format: functional
HeLa [7] = test: Cell cycle arrest in human HeLa cells assessed as decrease in G2/M phase accumulation at 3 uM after 24 hrs by FACS analysis; format: functional; set-up: scale not given: the % may be the effect or the level left
Plasmodium berghei [8] = test: Antiplasmodial activity against Plasmodium berghei NK65 infected in Swiss Webster mice (Mus musculus) assessed as inhibition of parasitaemia at 10 mg/kg, perorally administered 1 day after infection for 3 days measured after 5 days post infection; format: functional; settings: route oral; method in brief: as §1
Mus musculus [9] = test: Toxicity in Plasmodium berghei NK65 infected Swiss Webster mice (Mus musculus) assessed as behavioral change at 100 mg/kg, perorally; format: organism-based; set-up: dose 100 mg/kg, route oral; settings: in vivo, po
Method in brief: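 P. berghei NK-65 infection in male Swiss Webster mice (18-20 g; 2×10^7 parasitized erythrocytes i.p.; ≥5 per group). A single oral dose of 100 μl, diluted in SSV or 0.01 M HCl, then observation for toxicity signs and body weight. Parasitemia read from Giemsa-stained tail smears from day 5 through day 28. Mice free of parasitemia through day 28 counted as cured.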

Plasmodium berghei [10] = test: Antiplasmodial activity against Plasmodium berghei NK65 infected in Swiss Webster mice (Mus musculus) assessed as average parasitaemia at 3.3 mg/kg, perorally administered 1 day after infection for 3 days measured after 10 days post infection; format: functional; settings: route oral
HeLa [11] = test: Cytotoxicity against human HeLa cells after 48 hrs by trypan blue exclusion assay; format: functional
Plasmodium berghei [12] = test: Antiplasmodial activity against Plasmodium berghei NK65 infected in Swiss Webster mice (Mus musculus) assessed as average parasitaemia at 1.1 mg/kg, perorally administered 1 day after infection for 3 days measured after 21 days post infection; format: functional; settings: route oral
Plasmodium berghei [13] = test: Antiplasmodial activity in Plasmodium berghei NK65 infected in Swiss Webster mice (Mus musculus) assessed as survivability at 1.1 mg/kg, perorally administered 1 day after infection for 3 days measured after 28 days post infection; format: functional; settings: route oral
Method in brief: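 Male Swiss Webster mice (18-20 g), at least 5 per group, inoculated i.p. with 2×10^7 P. berghei NK-65-parasitized red cells from a donor mouse. Oral dosing (100 μl, in SSV or 0.01 M HCl dilutions) from day one post-infection on a 3-day schedule (modified Peters test). Giemsa-stained tail-blood smears read from day 5 to day 28. Cure means no parasitemia through day 28.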

HeLa [14] = test: Cell cycle arrest in human HeLa cells assessed as decrease in G2/M phase accumulation at 10 uM after 24 hrs by FACS analysis; format: functional; set-up: scale not given: the % may be the effect or the level left
Plasmodium berghei [15] = test: Antiplasmodial activity against Plasmodium berghei NK65 infected in Swiss Webster mice (Mus musculus) assessed as survivability at 10 mg/kg, perorally administered 1 day after infection for 3 days measured after 28 days post infection; format: functional; settings: route oral
Plasmodium berghei [16] = test: Antiplasmodial activity against Plasmodium berghei infected in mice (Mus musculus) at 5 mg/kg, subcutaneously administered 1 day post infection for 3 days; format: functional; settings: route subcutaneous
Plasmodium berghei [17] = test: Antiplasmodial activity against Plasmodium berghei NK65 infected in Swiss Webster mice (Mus musculus) assessed as average parasitaemia at 100 mg/kg, perorally administered 1 day after infection measured after 28 days post infection; format: functional; settings: route oral
Method in brief: (§2)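 Male Swiss Webster mice (18-20 g, ≥5/group) inoculated i.p. with 2×10^7 P. berghei NK-65 parasitized RBC, given a single oral dose (100 μl, SSV or dilute HCl vehicle); parasitemia by Giemsa-stained tail blood smears days 5–28; activity as % decrease versus untreated controls on day 5.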

Plasmodium berghei [18] = test: Antiplasmodial activity against Plasmodium berghei NK65 infected in Swiss Webster mice (Mus musculus) assessed as average parasitaemia at 5 mg/kg, perorally administered 1 day after infection for 3 days measured after 28 days post infection; format: functional; settings: route oral
Plasmodium berghei [19] = test: Antiplasmodial activity against Plasmodium berghei NK65 infected in Swiss Webster mice (Mus musculus) assessed as inhibition of parasitaemia at 100 mg/kg, perorally administered 1 day after infection measured after 5 days post infection; format: functional; settings: route oral; method in brief: as §2
Mus musculus [20] = organism: Mus musculus; test: Toxicity in Plasmodium berghei NK65 infected Swiss Webster mice (Mus musculus) assessed as weight loss until day 5 of post infection; format: organism-based; settings: in vivo
Plasmodium berghei [21] = test: Antiplasmodial activity against Plasmodium berghei NK65 infected in Swiss Webster mice (Mus musculus) at 5 mg/kg, po; format: functional
Cryptococcus neoformans = test: Antifungal activity against Cryptococcus neoformans ATCC 90113; format: functional, organism-based
Method in brief: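 Broth microdilution per modified CLSI method; samples serially diluted in 20% DMSO/saline, tested in duplicate; inocula set by OD630 of suspensions in incubation broth; growth read at 630 nm before and after incubation; amphotericin B drug control.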

HeLa [22] = test: Cell cycle arrest in human HeLa cells assessed as increase in G0/G1 phase accumulation at 10 uM after 24 hrs by FACS analysis; format: functional

Structure (SMILES): O[C@]12C=C(c3nccc4c3[nH]c3ccccc34)[C@@H]3CCN(CCCC/C=C\CC1)C[C@@]31C[C@@H]3/C=C\CCCCN3[C@H]12 [MANZAMINE A]
- Activity (Mus musculus [1]): Toxic
- inhibition in vivo at 200 mg/kg (Plasmodium berghei [2]): 0%
- inhibition in vivo at 10 mg/kg (Plasmodium berghei [3]): 3.3%
- Activity (HeLa [4]): 67.2%
- inhibition in vivo at 1.1 mg/kg (Plasmodium berghei [5]): 11.5%
- Activity (HeLa [6]): 56.2%
- Activity (HeLa [7]): 13%
- inhibition in vivo at 10 mg/kg (Plasmodium berghei [8]): 98%
- Activity (Mus musculus [9]): Non-toxic
- inhibition in vivo at 3.3 mg/kg (Plasmodium berghei [10]): 4.3%
- Activity (HeLa [11]): 2 µg/mL
- inhibition in vivo at 1.1 mg/kg (Plasmodium berghei [12]): 39.6%
- inhibition in vivo at 1.1 mg/kg (Plasmodium berghei [13]): 50%
- Activity (HeLa [14]): 13.6%
- inhibition in vivo at 10 mg/kg (Plasmodium berghei [15]): 100%
- Activity (Plasmodium berghei [16]): 19.7 days
- inhibition in vivo at 100 mg/kg (Plasmodium berghei [17]): 0%
- inhibition in vivo at 5 mg/kg (Plasmodium berghei [18]): 39.3%
- inhibition in vivo at 100 mg/kg (Plasmodium berghei [19]): 100%
- Activity (Mus musculus [20]): Toxic
- inhibition in vivo at 5 mg/kg (Plasmodium berghei [21]): > 30%
- IC50 (Cryptococcus neoformans): 1 µg/mL (≈ 1.82 µM)
- Activity (HeLa [22]): 59.1%
